{"data": "Assay results pooled from the literature", "medium": "plasma"}
{"SMILES": "O=C(Nc1cc(F)c(F)c(F)c1)c1ccc(F)c(S(=O)(=O)NCc2cccc(B(O)O)c2)c1", "test system": "male Sprague-Dawley rat", "conditions": "oral, 20 mg/kg", "bioavailability [%]": 2.85}
{"SMILES": "N#Cc1ccc(-c2ccc(C[C@@H](C#N)NC(=O)C3(N)CCOCC3)cc2)cc1", "test system": "Sprague-Dawley rat", "conditions": "oral, 3 mg/kg", "bioavailability [%]": 92}
{"SMILES": "COc1ccc2c(Cc3ccccc3F)c3n(c(=O)c2c1OC)CCc1cc2c(cc1-3)OCO2", "test system": "rat", "conditions": "oral, 5 mg/kg", "bioavailability [%]": 15}
{"SMILES": "Cn1cc(-c2cc(N3CCCCS3(=O)=O)ccc2Oc2ccc(F)cc2F)c2c(F)c[nH]c2c1=O", "test system": "Sprague-Dawley rat", "conditions": "oral, 3 mg/kg", "bioavailability [%]": "20 to 30"}
{"SMILES": "COc1c(C#N)ccnc1N1C2CCC1CN(C(=O)c1cccnc1-n1cccn1)C2", "test system": "rat", "conditions": "oral, 30 mg/kg", "bioavailability [%]": 8.5}
{"SMILES": "COc1ccc2c(=O)oc3c(OC)cc(CC(O)CN(C)C)c4c(=O)oc1c2c34 (stereo not shown)", "test system": "rat", "conditions": "oral", "bioavailability [%]": "~37"}
{"SMILES": "Oc1c(Br)cc(Cl)c2cccnc12", "test system": "Sprague-Dawley rat", "conditions": "oral, 20 mg/kg", "bioavailability [%]": 39}
{"SMILES": "CCc1cc(OC)c2nccc(N3CCc4c(cc(Cn5ccnc5)cc4-c4cn(C)nc4C(F)(F)F)C3=O)c2c1", "test system": "male Sprague-Dawley rat", "conditions": "oral, 50 mg/kg", "bioavailability [%]": 65}
{"SMILES": "CC1(C)CCN(c2c(C#N)c(=O)[nH]c3cccnc23)CC1", "test system": "male Wistar rat", "conditions": "oral", "bioavailability [%]": 61}
{"SMILES": "CC[C@H](C)[C@H](NC(=O)[C@H](Cc1ccccc1)NC(=O)[C@H](CCC(=O)O)NC(=O)[C@H](CCCNC(=N)N)NC(=O)[C@H](C)NC(=O)[C@H](C)NC(=O)[C@H](CCC(N)=O)NC(=O)[C@H](CCC(=O)O)NC(=O)[C@H](CCC(=O)O)NC(=O)[C@H](CC(C)C)NC(=O)[C@H](Cc1ccc(O)cc1)NC(=O)[C@H](CO)NC(=O)[C@H](CO)NC(=O)[C@@H](NC(=O)[C@H](CC(=O)O)NC(=O)[C@H](CO)NC(=O)[C@@H](NC(=O)[C@H](Cc1ccccc1)NC(=O)[C@@H](NC(=O)CNC(=O)[C@H](CCC(=O)O)NC(=O)[C@H](C)NC(=O)CCc1c[nH]cn1)[C@@H](C)O)[C@@H](C)O)C(C)C)C(=O)N[C@@H](C)C(=O)N[C@@H](Cc1c[nH]c2ccccc12)C(=O)N[C@@H](CC(C)C)C(=O)N[C@H](C(=O)N[C@@H](CCCNC(=N)N)C(=O)NCC(=O)N[C@@H](CCCNC(=N)N)C(=O)N[C@@H](CCCCNC(=O)COCCOCCNC(=O)COCCOCCNC(=O)CC[C@H](NC(=O)CCCCCCCCCCCCCCCCC(=O)O)C(=O)O)C(=O)O)C(C)C", "test system": "rat", "conditions": "subcutaneous, 20 nmol/kg", "bioavailability [%]": 38.7}
{"SMILES": "Cc1c(-c2ccccc2)cccc1N1C(=O)c2cc(CN[C@H](C(=O)O)C(C)O)c(OCc3cccc(C#N)c3)cc2C1=O (stereo partly shown)", "test system": "Sprague-Dawley rat", "conditions": "oral, 50 mg/kg", "bioavailability [%]": 0.31}
{"SMILES": "Oc1c(-n2ccnc2)cnn1-c1cc(N2CCCCC2)ncn1", "test system": "rat", "conditions": "oral, 30 mg/kg", "bioavailability [%]": 39}
{"SMILES": "CC(C)(O)[C@H]1CC[C@H](Nc2ccc3ncc(-c4cccc(C(F)(F)F)c4)n3n2)CC1", "test system": "female Sprague-Dawley rat", "conditions": "oral, 40 mg/kg", "bioavailability [%]": 39}
{"SMILES": "CCOC(=O)[C@@]12C[C@@H]1[C@@H](n1ccc3c(NC)nc(C#Cc4ccc(Cl)s4)nc31)[C@H](O)[C@@H]2O", "test system": "male Sprague-Dawley rat", "conditions": "oral, 3 mg/kg", "bioavailability [%]": 92.3}
{"SMILES": "Oc1c(-n2ccnn2)cnn1-c1cc(N2CCOCC2)ncn1", "test system": "male rat", "conditions": "oral, 5 mg/kg", "bioavailability [%]": 34}
{"SMILES": "CNC(=O)c1cccc(-c2ccc([C@@H](O)[C@H]3O[C@H](CO)[C@@H](O)[C@H](O)[C@@H]3O)c(C)c2)c1", "test system": "male Sprague-Dawley rat", "conditions": "oral, 10 mg/kg, single dose", "bioavailability [%]": 1.95}
